Source: the M2OR odorant receptor database

Experiments:
Conditions in all cases: stereoisomer not certain
UniProt Q8VGZ2 = target: T1, UniProt Q8VGZ2
T1 sequence (whole entry): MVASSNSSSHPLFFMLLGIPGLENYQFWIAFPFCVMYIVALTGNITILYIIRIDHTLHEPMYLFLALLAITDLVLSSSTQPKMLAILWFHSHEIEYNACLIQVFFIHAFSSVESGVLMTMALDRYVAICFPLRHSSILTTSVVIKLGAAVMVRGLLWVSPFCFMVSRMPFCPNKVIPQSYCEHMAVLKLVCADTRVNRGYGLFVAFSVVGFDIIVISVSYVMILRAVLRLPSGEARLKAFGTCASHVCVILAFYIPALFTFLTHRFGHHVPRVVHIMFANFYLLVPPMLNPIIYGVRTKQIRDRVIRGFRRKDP
How it was run: (§1)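 Whether a receptor–molecule pair is responsive (active) rests on the original authors' judgment that its measured signal was statistically different from baseline. Pairs without that judgment are non-responsive (inactive). Sources used varied assay methods, commonly transient luciferase assays in mammalian cell lines.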

UniProt Q8VGZ7 = target: T2, UniProt Q8VGZ7
T2 sequence (whole entry): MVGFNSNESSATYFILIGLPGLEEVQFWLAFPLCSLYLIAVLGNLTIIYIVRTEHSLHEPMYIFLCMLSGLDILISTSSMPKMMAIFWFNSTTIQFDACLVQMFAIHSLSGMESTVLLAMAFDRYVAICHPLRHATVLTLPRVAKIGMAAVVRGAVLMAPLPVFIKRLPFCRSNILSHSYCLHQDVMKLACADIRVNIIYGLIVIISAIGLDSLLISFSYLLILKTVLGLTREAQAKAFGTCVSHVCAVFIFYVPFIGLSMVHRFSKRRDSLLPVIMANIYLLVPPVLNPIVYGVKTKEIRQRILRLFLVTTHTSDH
How it was run: as §1

UniProt Q8VH16 = target: T3, UniProt Q8VH16
T3 sequence (whole entry): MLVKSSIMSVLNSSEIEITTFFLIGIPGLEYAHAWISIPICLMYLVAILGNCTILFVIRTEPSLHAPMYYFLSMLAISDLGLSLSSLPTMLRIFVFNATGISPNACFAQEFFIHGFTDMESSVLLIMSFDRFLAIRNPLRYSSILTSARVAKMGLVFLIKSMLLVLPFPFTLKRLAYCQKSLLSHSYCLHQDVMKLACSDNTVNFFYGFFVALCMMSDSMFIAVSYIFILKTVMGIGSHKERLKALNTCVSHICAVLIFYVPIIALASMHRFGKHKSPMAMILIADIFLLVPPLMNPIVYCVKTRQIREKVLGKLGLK
How it was run: as §1

UniProt Q8VH20 = target: T4, UniProt Q8VH20
T4 sequence (whole entry): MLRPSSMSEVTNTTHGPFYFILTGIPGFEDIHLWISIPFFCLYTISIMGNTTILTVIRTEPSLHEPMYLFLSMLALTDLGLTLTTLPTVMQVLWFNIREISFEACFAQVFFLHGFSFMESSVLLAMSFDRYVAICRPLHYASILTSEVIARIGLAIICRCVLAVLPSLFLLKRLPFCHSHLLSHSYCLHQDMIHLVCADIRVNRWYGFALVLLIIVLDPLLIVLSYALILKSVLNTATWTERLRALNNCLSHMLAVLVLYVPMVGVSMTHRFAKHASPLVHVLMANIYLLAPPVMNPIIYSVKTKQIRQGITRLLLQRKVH
How it was run: as §1

UniProt Q8VH21 = target: T5, UniProt Q8VH21
T5 sequence (whole entry): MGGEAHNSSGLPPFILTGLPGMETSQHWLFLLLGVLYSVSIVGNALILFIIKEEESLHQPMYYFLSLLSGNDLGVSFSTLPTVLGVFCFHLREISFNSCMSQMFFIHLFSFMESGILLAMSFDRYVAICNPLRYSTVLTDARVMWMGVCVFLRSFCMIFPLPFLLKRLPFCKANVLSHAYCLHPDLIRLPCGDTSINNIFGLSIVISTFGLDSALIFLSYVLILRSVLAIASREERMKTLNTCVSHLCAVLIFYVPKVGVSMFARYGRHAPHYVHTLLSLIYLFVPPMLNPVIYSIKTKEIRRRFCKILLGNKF
How it was run: as §1

UniProt Q8VGX8 = target: T6, UniProt Q8VGX8
T6 sequence (whole entry): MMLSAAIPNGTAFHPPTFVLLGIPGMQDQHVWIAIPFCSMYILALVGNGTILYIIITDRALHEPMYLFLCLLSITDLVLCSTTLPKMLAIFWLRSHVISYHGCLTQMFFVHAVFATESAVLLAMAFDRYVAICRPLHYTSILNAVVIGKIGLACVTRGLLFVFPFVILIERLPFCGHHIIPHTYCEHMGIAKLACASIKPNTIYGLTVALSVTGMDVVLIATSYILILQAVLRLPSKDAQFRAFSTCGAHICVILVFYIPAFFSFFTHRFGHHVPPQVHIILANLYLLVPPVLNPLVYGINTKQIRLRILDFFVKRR
How it was run: as §1

UniProt Q8VH18 = target: T7, UniProt Q8VH18
T7 sequence (whole entry): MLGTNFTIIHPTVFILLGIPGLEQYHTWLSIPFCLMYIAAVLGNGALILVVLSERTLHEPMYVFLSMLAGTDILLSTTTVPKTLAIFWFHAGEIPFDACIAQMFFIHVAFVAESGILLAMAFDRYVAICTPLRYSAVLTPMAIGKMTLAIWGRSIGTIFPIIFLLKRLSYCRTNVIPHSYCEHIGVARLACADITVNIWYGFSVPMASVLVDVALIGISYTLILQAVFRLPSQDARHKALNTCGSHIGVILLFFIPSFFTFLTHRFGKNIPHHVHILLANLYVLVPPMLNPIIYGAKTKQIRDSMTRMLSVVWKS
How it was run: as §1

UniProt Q8VGY6 = target: T8, UniProt Q8VGY6
T8 sequence (whole entry): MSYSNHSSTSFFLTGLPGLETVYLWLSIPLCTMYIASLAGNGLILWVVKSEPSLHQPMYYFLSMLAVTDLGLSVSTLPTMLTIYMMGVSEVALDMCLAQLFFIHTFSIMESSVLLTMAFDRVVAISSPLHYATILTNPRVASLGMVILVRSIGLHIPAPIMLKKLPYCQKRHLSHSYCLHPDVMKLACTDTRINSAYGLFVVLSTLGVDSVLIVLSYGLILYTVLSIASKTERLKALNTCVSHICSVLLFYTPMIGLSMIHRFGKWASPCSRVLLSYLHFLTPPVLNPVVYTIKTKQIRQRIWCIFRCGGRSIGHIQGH
How it was run: as §1

UniProt Q8VH10 = target: T9, UniProt Q8VH10
T9 sequence (whole entry): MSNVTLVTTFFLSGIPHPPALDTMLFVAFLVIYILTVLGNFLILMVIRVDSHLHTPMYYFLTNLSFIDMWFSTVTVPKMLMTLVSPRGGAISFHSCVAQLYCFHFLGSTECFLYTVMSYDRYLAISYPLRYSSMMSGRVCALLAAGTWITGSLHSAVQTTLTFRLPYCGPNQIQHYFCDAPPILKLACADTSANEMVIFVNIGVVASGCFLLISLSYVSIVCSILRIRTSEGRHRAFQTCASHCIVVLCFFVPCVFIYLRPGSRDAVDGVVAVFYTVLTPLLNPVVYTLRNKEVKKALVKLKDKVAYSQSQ
How it was run: as §1
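Further: active if original authors judged signal statistically different from baseline.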

Row | SMILES | odorant receptor agonist call (UniProt Q8VGZ2) | odorant receptor agonist call (UniProt Q8VGZ7) | odorant receptor agonist call (UniProt Q8VH16) | odorant receptor agonist call (UniProt Q8VH20) | odorant receptor agonist call (UniProt Q8VH21) | odorant receptor agonist call (UniProt Q8VGX8) | odorant receptor agonist call (UniProt Q8VH18) | odorant receptor agonist call (UniProt Q8VGY6) | odorant receptor agonist call (UniProt Q8VH10)
1 | CCCC(C)C(=O)OCC (centres undefined) | inactive | inactive | inactive | inactive | inactive | – | – | – | –
2 | O=C(O)CCCCBr | – | – | – | – | – | inactive | inactive | – | –
3 | CCCCCCCC(=O)[O-].[H+] | active | inactive | – | active | – | active | active | inactive | inactive
4 | CCCC(C)=O | inactive | inactive | – | inactive | – | inactive | inactive | inactive | inactive
5 | Cc1ccc(C(C)C)c(O)c1 | inactive | inactive | inactive | inactive | inactive | – | – | – | –
6 | CCCCCCC(C)O (centres undefined) | inactive | inactive | inactive | inactive | inactive | – | – | – | –
7 | CCCCOC(=O)C(C)OC(=O)CCC (centres undefined) | inactive | inactive | – | inactive | – | inactive | – | inactive | inactive
8 | O=c1ccc2ccccc2o1 | inactive | inactive | – | inactive | – | inactive | – | inactive | inactive
9 | O=C([O-])CCCCCCCC(=O)[O-].[H+].[H+] | inactive | inactive | inactive | inactive | inactive | inactive | inactive | – | –
10 | O=C(O)CCCCCBr | inactive | inactive | inactive | active | inactive | active | inactive | – | –
11 | CSSCc1ccco1 | inactive | inactive | inactive | inactive | inactive | – | – | – | –
12 | Cc1ccccc1OC(=O)C(C)C | inactive | inactive | inactive | inactive | inactive | – | – | – | –
13 | C1CCOCC1 | inactive | inactive | inactive | inactive | inactive | – | – | – | –
14 | CCCCCC=CCCC=O | active | inactive | inactive | active | inactive | – | – | – | –
15 | CCCCC=O | inactive | inactive | inactive | inactive | inactive | – | inactive | – | –
16 | CCCCCCCCCCOC(C)=O | inactive | inactive | inactive | inactive | inactive | – | – | – | –
17 | CC=C(C)C=O | inactive | inactive | inactive | inactive | active | – | – | – | –

Row | SMILES | odorant receptor agonist call (UniProt Q8VGZ2) | odorant receptor agonist call (UniProt Q8VGZ7) | odorant receptor agonist call (UniProt Q8VH16) | odorant receptor agonist call (UniProt Q8VH20) | odorant receptor agonist call (UniProt Q8VH21) | odorant receptor agonist call (UniProt Q8VGX8) | odorant receptor agonist call (UniProt Q8VH18) | odorant receptor agonist call (UniProt Q8VGY6) | odorant receptor agonist call (UniProt Q8VH10)
18 | CCCCCO | inactive | inactive | – | inactive | – | inactive | inactive | inactive | inactive
19 | O=C(O)CCCBr | – | – | – | – | – | inactive | inactive | – | –
20 | CCc1occc(=O)c1O | inactive | inactive | inactive | inactive | inactive | – | – | – | –
21 | O=C([O-])CCCCCCC(=O)[O-].[H+].[H+] | inactive | inactive | inactive | inactive | inactive | inactive | inactive | – | –
22 | Cc1ccc(OC(=O)C(C)C)cc1 | inactive | inactive | inactive | inactive | inactive | – | – | – | –
23 | COC(OC)c1ccccc1 | inactive | inactive | inactive | inactive | inactive | – | – | – | –
24 | CNc1ccccc1C(=O)OC | inactive | inactive | inactive | inactive | inactive | – | – | – | –
25 | Cc1ccc(C(C)C)cc1 | inactive | inactive | inactive | inactive | inactive | – | – | – | –
26 | C=C(C)C1CCC(C)C(O)C1 (centres undefined) | inactive | inactive | inactive | inactive | inactive | – | – | – | –
27 | COc1cnccn1 | inactive | inactive | inactive | inactive | inactive | – | – | – | –
28 | CC(=O)OC1(C)CCC23CC1C(C)(C)C2CCC3C (centres undefined) | active | inactive | inactive | active | inactive | – | – | – | –
29 | CCCCCOC(=O)CC | inactive | inactive | inactive | inactive | inactive | – | – | – | –
30 | CCCCCCC=CC=O | inactive | inactive | inactive | inactive | inactive | – | – | – | –
31 | CCSCC | inactive | inactive | inactive | inactive | inactive | – | – | – | –
32 | CCC(C)c1nccnc1OC (centres undefined) | inactive | inactive | inactive | inactive | inactive | – | – | – | –
33 | CCOC(=O)CC(C)C | inactive | inactive | inactive | inactive | inactive | – | – | – | –
34 | CSSSC | inactive | inactive | inactive | active | inactive | – | – | – | –
